Measured values as given in the M2OR odorant receptor database.

How the values were obtained:
Details in all cases: stereoisomer not certain
UniProt A2ATE5 = target: T1, UniProt A2ATE5
T1 sequence (whole entry): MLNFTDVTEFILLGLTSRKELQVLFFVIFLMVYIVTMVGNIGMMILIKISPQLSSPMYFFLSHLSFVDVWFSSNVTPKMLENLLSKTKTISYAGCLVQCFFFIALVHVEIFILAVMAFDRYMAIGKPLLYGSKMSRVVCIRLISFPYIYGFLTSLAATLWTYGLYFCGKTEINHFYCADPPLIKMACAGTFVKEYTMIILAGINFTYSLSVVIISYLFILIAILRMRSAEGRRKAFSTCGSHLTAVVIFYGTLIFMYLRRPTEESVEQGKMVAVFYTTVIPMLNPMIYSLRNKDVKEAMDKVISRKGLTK
Procedure, shortened: (§1)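 Each entry records the cell line, G-protein, co-transfected protein and tags used. Methods varied with the source, often transient luciferase assays in mammalian cell lines. A receptor–molecule pair is called responsive (active) if the original authors judged its signal statistically different from baseline and non-responsive (inactive) otherwise.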

UniProt A2AVB0 = target: T2, UniProt A2AVB0
T2 sequence (whole entry): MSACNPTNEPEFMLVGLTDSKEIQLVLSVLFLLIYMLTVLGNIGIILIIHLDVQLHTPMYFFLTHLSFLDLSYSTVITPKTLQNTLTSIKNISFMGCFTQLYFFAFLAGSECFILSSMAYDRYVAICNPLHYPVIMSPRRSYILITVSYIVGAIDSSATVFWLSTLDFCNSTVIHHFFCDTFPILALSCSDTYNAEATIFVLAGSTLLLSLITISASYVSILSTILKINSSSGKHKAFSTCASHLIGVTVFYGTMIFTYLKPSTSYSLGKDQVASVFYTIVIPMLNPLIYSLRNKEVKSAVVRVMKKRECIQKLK
Procedure, shortened: as §1

UniProt A2AVB5 = target: T3, UniProt A2AVB5
T3 sequence (whole entry): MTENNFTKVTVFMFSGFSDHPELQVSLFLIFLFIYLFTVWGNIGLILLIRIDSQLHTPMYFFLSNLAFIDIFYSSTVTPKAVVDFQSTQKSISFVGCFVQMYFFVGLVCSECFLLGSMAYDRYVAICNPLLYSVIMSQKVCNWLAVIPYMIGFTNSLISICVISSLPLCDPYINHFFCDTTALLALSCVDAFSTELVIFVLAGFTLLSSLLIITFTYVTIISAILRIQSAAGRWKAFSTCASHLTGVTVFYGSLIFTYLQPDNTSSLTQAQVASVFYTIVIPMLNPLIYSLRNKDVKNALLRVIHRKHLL
Procedure, shortened: as §1

UniProt B2RVX8 = target: T4, UniProt B2RVX8
T4 sequence (whole entry): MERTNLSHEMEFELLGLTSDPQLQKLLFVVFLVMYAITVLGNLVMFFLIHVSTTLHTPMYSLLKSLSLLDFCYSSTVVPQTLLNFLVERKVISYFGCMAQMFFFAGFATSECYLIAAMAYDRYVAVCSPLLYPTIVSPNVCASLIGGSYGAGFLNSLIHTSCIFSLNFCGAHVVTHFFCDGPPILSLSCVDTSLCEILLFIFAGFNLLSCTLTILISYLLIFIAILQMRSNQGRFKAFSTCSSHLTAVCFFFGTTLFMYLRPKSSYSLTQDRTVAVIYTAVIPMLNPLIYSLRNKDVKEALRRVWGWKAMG
Procedure, shortened: as §1

UniProt E9PVX1 = target: T5, UniProt E9PVX1
T5 sequence (whole entry): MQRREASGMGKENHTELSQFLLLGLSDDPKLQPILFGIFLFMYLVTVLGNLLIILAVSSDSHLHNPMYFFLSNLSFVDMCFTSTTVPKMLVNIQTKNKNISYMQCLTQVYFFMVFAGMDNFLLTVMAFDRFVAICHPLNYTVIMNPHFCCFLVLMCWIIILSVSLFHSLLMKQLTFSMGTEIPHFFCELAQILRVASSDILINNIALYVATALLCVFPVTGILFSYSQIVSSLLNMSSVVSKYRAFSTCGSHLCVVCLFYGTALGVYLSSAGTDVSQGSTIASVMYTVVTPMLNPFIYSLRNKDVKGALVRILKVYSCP
Procedure, shortened: as §1

UniProt E9PX47 = target: T6, UniProt E9PX47
T6 sequence (whole entry): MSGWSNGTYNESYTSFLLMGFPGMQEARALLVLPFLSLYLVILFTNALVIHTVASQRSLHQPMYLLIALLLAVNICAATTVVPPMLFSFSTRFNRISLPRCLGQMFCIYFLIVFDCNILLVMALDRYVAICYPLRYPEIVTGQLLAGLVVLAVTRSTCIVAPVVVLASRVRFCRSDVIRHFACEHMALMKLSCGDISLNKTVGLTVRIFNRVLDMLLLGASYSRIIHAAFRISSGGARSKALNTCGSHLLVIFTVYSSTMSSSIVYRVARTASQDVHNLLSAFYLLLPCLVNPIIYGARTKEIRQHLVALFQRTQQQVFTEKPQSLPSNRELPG
Procedure, shortened: as §1

UniProt E9PXN3 = target: T7, UniProt E9PXN3
T7 sequence (whole entry): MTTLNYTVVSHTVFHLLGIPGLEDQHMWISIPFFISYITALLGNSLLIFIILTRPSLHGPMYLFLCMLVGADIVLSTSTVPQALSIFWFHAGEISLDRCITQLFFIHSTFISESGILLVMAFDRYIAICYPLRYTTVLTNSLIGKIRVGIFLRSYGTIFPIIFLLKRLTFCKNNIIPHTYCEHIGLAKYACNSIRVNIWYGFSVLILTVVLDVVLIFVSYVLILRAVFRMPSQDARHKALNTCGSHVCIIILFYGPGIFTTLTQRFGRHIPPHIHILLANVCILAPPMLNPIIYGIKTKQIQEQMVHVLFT
Procedure, shortened: as §1

UniProt E9PZ66 = target: T8, UniProt E9PZ66
T8 sequence (whole entry): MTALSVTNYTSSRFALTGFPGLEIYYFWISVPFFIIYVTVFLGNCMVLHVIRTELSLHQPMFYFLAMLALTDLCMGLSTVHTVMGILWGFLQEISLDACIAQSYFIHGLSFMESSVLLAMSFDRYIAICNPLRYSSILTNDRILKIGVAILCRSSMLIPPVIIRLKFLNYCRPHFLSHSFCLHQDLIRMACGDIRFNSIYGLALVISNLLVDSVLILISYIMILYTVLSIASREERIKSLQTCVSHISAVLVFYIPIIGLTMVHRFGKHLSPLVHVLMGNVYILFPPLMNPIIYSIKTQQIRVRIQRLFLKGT
Procedure, shortened: as §1

UniProt E9Q4X7 = target: T9, UniProt E9Q4X7
T9 sequence (whole entry): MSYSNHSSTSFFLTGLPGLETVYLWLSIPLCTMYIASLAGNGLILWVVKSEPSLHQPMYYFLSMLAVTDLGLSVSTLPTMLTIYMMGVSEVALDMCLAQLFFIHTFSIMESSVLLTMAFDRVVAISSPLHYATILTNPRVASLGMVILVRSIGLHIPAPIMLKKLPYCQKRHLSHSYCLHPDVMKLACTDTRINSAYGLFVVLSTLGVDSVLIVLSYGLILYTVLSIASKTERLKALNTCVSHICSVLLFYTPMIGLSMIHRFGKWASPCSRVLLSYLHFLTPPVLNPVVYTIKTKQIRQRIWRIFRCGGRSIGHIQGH
Procedure, shortened: as §1

UniProt E9Q546 = target: T10, UniProt E9Q546
T10 sequence (whole entry): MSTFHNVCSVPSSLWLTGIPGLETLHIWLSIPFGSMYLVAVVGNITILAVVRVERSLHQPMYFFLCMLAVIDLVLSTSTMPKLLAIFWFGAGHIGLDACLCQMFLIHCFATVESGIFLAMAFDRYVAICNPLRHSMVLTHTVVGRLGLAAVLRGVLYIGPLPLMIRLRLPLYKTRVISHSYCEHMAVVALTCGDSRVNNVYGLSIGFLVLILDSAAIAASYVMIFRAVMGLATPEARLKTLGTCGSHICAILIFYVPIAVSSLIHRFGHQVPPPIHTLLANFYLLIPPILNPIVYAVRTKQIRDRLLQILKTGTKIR
Procedure, shortened: as §1

UniProt E9Q6Z7 = target: T11, UniProt E9Q6Z7
T11 sequence (whole entry): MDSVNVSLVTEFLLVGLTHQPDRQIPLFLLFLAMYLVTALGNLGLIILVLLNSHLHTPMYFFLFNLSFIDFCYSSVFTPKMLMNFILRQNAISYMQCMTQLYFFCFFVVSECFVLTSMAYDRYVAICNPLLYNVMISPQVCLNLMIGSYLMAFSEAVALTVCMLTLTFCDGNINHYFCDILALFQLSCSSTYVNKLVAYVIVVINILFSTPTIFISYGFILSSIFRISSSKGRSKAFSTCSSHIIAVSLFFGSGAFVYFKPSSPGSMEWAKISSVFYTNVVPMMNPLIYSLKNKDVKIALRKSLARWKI
Procedure, shortened: as §1

UniProt K7N609 = target: T12, UniProt K7N609
T12 sequence (whole entry): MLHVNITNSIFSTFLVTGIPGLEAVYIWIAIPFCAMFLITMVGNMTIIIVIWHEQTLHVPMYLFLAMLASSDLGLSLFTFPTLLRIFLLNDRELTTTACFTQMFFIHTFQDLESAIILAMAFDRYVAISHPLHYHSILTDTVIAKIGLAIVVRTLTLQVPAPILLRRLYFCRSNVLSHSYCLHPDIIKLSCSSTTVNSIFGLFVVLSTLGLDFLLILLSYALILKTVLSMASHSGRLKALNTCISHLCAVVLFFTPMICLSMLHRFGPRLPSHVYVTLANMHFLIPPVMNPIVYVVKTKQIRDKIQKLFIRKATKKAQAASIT
Procedure, shortened: as §1

Compound	odorant receptor agonist call (UniProt A2ATE5)	odorant receptor agonist call (UniProt A2AVB0)	odorant receptor agonist call (UniProt A2AVB5)	odorant receptor agonist call (UniProt B2RVX8)	odorant receptor agonist call (UniProt E9PVX1)	odorant receptor agonist call (UniProt E9PX47)	odorant receptor agonist call (UniProt E9PXN3)	odorant receptor agonist call (UniProt E9PZ66)	odorant receptor agonist call (UniProt E9Q4X7)	odorant receptor agonist call (UniProt E9Q546)	odorant receptor agonist call (UniProt E9Q6Z7)	odorant receptor agonist call (UniProt K7N609)
CCCCCCO	inactive	inactive	inactive	inactive	inactive	inactive	inactive	inactive	inactive	inactive	inactive	inactive
CCCCCC=O	inactive	inactive	inactive	inactive	inactive			inactive	inactive	inactive	inactive	inactive
CCOC(=O)C(C)C	inactive	inactive	inactive	inactive	inactive			inactive	inactive	inactive	inactive	inactive
CCCCCCCCCCCO	inactive	inactive			inactive		inactive	inactive	inactive	inactive	inactive	
CCCCCCC(C)O (centres undefined)	inactive	inactive			inactive			inactive	inactive	inactive	active	
CC1CCC(C(C)C)C(=O)C1 (centres undefined)	inactive	inactive			inactive			inactive	inactive	inactive	inactive	
